Experimental data collected from several papers.
Protocols differ between the studies behind these lines.
Target: Histamine H3 receptor (HRH3, Homo sapiens, UniProt Q9Y5N1)
Method: radioligand

Compound	test	conditions	Ki
CCC(=O)c1ccc(OCCCCCCN2CCCC(C)C2)cc1 (centres unmarked)	ligand displacement	cell membranes	0.039 µM
CN1CCN(c2cc(Nc3ccc(OCCCN4CCCCC4)cc3)nc(N)n2)CC1	ligand displacement	cell membranes	0.0118 µM
O=C1NC(=O)C(c2ccccc2)(c2ccc(OCCCN3CCCCC3)cc2)N1 (centres unmarked)	ligand displacement	cell membranes	0.579 µM
CCCCN1CCC(COC(=O)c2ccc(N)c(OCF)c2)CC1	cell-free assay		3.1 µM
c1ccc(CNc2ccnc(Nc3ccc(OCCCN4CCCCC4)cc3)n2)cc1	ligand displacement	cell membranes	0.00449 µM
CN(C)c1ccc(/C=C/C=C2\CCc3cc(OCc4ccc(OCCCN5CCCCC5)cc4)ccc3C2=O)cc1	ligand displacement	cell membranes	0.068 µM
O=C1NC(c2ccccc2)(c2ccccc2)C(=O)N1CCCN1CCCCC1	ligand displacement	cell membranes	0.00615 µM
O=C1CCCc2ccc(OCCCN3CCCCC3)cc21	ligand displacement	cell membranes	0.089 µM
CCCc1ccc(OCCCCCCN2CCCC(C)C2)cc1 (centres unmarked)	ligand displacement	cell membranes	0.0859 µM
CN(C)c1ccc(/C=C2\CCc3ccc(OCc4ccc(OCCCN5CCCCC5)cc4)cc3C2=O)cc1	ligand displacement	cell membranes	0.097 µM
CC1CCCN(CCCCCCOc2ccc(-c3ccccc3)cc2)C1 (centres unmarked)	ligand displacement	cell membranes	0.147 µM
